Test results published in paper PMC2793091 (Biochemistry, 2009).
Like-named read-outs stand apart in the source and are kept apart here.

Legend:
[1] = test system: VAChT; settings: cited from earlier work
[2] = pH 10
[3] = test system: sigma 2 receptors; settings: cited from earlier work
[4] = test system: sigma 1 receptors; settings: cited from earlier work
[5] = titration of (±)-vesamicol absorbance at 263 nm; cited from earlier work
[6] = test system: postnuclear supernatant from cells not transfected with VAChT; type: binding, rat; settings: five nM [3H]vesamicol
In short: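 Postnuclear supernatant (1500g, 10 min) from untransfected PC12^A123.7 cells, in sucrose/HEPES/DTT buffer pH 7.4. 20 μg protein mixed with iso-osmolal MES/HEPES/AMPSO pH buffer. Started with [³H]vesamicol in potassium tartrate/HEPES/DTT buffer; 10 min, 23°. pH measured just before filtration. Two portions filtered, washed with ice-cold buffer containing 5 μM (±)-vesamicol, scintillation-counted, averaged. Nonspecific binding measured with 5 μM (±)-vesamicol.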

[7] = Solubility in binding buffers at different pH

## Nc1cccc2c1CC(N1CCC(c3ccccc3)CC1)C(O)C2 (racemic) [(±)-ABV, (±)-aminobenzovesamicol]
[1]
  potency relative to (±)-vesamicol: about 1000 fold
[2]
  solubility: soluble

## (−)-trans-2-(4-phenylpiperidino)cyclohexanol [(−)-vesamicol]
[3]
  affinity relative to VAChT: only somewhat less than for VAChT
[4]
  affinity relative to VAChT: only somewhat less than for VAChT
[5]
  pKaves (protonated vesamicol): 9.0 ± 0.1

## (−)-[^3H]trans-2-(4-phenylpiperidino)cyclohexanol [[^3H]vesamicol]
[6]; high pH
  "specific-nonspecific" binding: ~ 0.4 pmol/mg
[6]; low pH
  "specific-nonspecific" binding: essentially no
[5]
  pKaves (protonated vesamicol): 9.0 ± 0.1

## (±)-trans-2-(4-phenylpiperidino)cyclohexanol [(±)-vesamicol]
[7]; 200 μM, pH 10 (data not shown)
  solubility: not soluble
[7]; 1 mM, acidic and neutral pH
  solubility: soluble
